Measured values: article PMC7508885 (SLAS discovery : advancing life sciences R & D, 2020)

Columns and labels:
P. aeruginosa TyrRS-S [1] = molecular target: T1, P. aeruginosa TyrRS-S (Pseudomonas aeruginosa, UniProt Q9HWP3); assay: SPA-based tRNA aminoacylation assay; type: biochemical
P. aeruginosa TyrRS-Z [2] = molecular target: T2, P. aeruginosa TyrRS-Z (Pseudomonas aeruginosa, UniProt Q9I5Q3); assay: SPA-based tRNA aminoacylation assay; type: biochemical
P. aeruginosa TyrRS-S [3] = molecular target: T1, P. aeruginosa TyrRS-S; assay: Binding mode assay; type: biochemical; details: for shift in the IC50 with increasing ATP concentration (competition with ATP): ATP 25-1000 μM, Tyr held constant; for shift in the IC50 with increasing ATP concentration (competition with ATP) / shift in the IC50 with increasing Tyr concentration (competition with Tyr): TyrRS-S 0.05 μM; for shift in the IC50 with increasing Tyr concentration (competition with Tyr): Tyr 25-300 μM, ATP held at 2.5 mM
[4] = test system: Moraxella catarrhalis (ATCC 25238); assay: Broth microdilution MIC testing; type: cell-based; details: Gram-negative M. catarrhalis
Summary of the method: (§1)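 Broth microdilution MIC testing following CLSI guideline M7-A7, run against a 10-strain bacterial panel that included E. coli and P. aeruginosa efflux-pump mutants and a hypersensitive P. aeruginosa strain.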

[5] = test system: human embryonic kidney 293 cells (HEK293); assay: In vitro cytotoxicity test; type: cell-based; details: 25-400 μg/mL, 24 h, triplicate
TyrRS = details: cited from earlier work
P. aeruginosa TyrRS-S [6] = molecular target: T1, P. aeruginosa TyrRS-S; assay: ATP:PPi exchange reaction; type: biochemical; details: other substrate (Tyr or ATP) held at 2 mM; enzyme 0.4 μM
P. aeruginosa TyrRS-Z [7] = molecular target: T2, P. aeruginosa TyrRS-Z; assay: ATP:PPi exchange reaction; type: biochemical; details: other substrate (Tyr or ATP) held at 2 mM; enzyme 0.4 μM
eukaryotic LysRS = details: cited from earlier work
[8] = test system: Haemophilus influenzae (ATCC 49766); assay: Broth microdilution MIC testing; type: cell-based; details: Gram-negative respiratory pathogen H. influenzae
Summary of the method: as §1

HEK-293 cell line = details: quantitative high-throughput screening; ref PubChem CID 53183345; cited from earlier work
NIH-3T3 cell line = details: quantitative high-throughput screening; ref PubChem CID 53183345; cited from earlier work
LysRS = details: cited from earlier work
S. aureus TyrRS = details: cited from earlier work

T1 sequence (Q9HWP3 whole entry): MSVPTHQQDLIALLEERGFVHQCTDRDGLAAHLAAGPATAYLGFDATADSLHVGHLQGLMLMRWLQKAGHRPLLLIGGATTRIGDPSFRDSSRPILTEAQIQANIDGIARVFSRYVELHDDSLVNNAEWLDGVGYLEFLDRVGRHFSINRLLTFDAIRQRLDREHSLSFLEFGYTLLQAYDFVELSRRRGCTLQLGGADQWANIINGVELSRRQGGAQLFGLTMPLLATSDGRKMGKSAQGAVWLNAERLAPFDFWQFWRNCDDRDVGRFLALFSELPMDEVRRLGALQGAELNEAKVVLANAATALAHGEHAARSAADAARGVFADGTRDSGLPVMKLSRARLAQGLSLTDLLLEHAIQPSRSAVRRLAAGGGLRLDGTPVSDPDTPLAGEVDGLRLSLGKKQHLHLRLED
T2 sequence (Q9I5Q3 whole entry): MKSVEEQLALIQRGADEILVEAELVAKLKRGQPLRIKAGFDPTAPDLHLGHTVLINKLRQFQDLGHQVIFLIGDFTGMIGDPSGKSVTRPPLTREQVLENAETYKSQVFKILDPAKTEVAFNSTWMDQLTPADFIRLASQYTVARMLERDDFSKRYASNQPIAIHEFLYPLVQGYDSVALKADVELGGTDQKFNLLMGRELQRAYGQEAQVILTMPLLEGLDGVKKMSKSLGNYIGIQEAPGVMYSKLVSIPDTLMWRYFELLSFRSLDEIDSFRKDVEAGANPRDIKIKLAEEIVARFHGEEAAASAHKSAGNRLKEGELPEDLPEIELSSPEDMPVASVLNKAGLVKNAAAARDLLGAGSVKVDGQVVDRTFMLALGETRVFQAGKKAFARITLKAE

SMILES	shift in the IC50 with increasing ATP concentration (competition with ATP) (P. aeruginosa TyrRS-S [3])	shift in the IC50 with increasing Tyr concentration (competition with Tyr) (P. aeruginosa TyrRS-S [3])	inhibition of cultures (MIC testing) [4]	toxicity to human cell cultures [5]	effect on TyrRS (TyrRS)	other results
CC(=O)N1CCc2cc(Br)c(S(=O)(=O)NCCN3CCCCC3C)cc21 (stereo not shown) [BCD38C11, 1-acetyl-5-bromo-N-[2-(2-methylpiperidin-1-yl)ethyl]indoline-6-sulfonamide]	increased with increasing ATP concentrations	no change in the IC50 values	inhibited	failed to exhibit toxic effects at any concentrations tested		IC50 (P. aeruginosa TyrRS-S [1]): 71 µM; IC50 (P. aeruginosa TyrRS-Z [2]): 241 µM; Ki (P. aeruginosa TyrRS-S [3]): 5.28 µM
COc1ccc(-c2oc3cc(O)cc(O)c3c(=O)c2O)cc1 [kaempferide]					inhibitory effects	
Nc1ncnc2c1ncn2[C@@H]1O[C@H](COP(=O)(O)OP(=O)(O)OP(=O)(O)O)[C@@H](O)[C@H]1O [ATP]						kcat^obs for interaction with TyrRS-S (P. aeruginosa TyrRS-S [6]): 1.0 s⁻¹; kcat^obs for interaction with TyrRS-Z (P. aeruginosa TyrRS-Z [7]): 3.8 s⁻¹
O=C(O[C@@H]1Cc2c(O)cc(O)cc2O[C@@H]1c1cc(O)c(O)c(O)c1)c1cc(O)c(O)c(O)c1 [epigallocatechin, gallate]					inhibitory effects	
Cc1ccc(N2CN(CC(=O)Nc3cccc(Cl)c3)S(=O)(=O)c3cccnc32)cc1 [BCD49D09, N1-(3-chlorophenyl)-2-[4-(4-methylphenyl)-1,1-dioxo-3,4-dihydro-1λ6-pyrido[2,3-e][1,2,4]thiadiazin-2(1H)-yl] acetamide]	increased with increasing ATP concentrations	no change in the IC50 values	inhibited	failed to exhibit toxic effects at any concentrations tested		
C[C@H]1CCC[C@H](C[C@H]2Cc3cc(O)cc(O)c3C(=O)O2)O1 [cladosporin]						inhibition of eukaryotic LysRS (eukaryotic LysRS): potent ATP competitive inhibitor
COc1ccc(-c2cc(=O)c3c(O)cc(O)cc3o2)cc1 [acacetin]					inhibitory effects	
O=C(c1ccccc1)N1CCCn2cc(-c3ccc4c(c3)OCO4)nc21 [BCD54B04, [2-(1,3-benzodioxol-5-yl)-6,7-dihydroimidazo[1,2-a]pyrimidin-8(5H)-yl](phenyl) methanone]	no shift in the IC50	no shift in the IC50	inhibited	failed to exhibit toxic effects at any concentrations tested		IC50 (P. aeruginosa TyrRS-S [1]): 50 µM; effectiveness against cultures (MIC testing) [8]: effective; toxicity in HEK-293 cell line (HEK-293 cell line): nontoxic; toxicity in NIH-3T3 cell line (NIH-3T3 cell line): nontoxic
O=c1cc(-c2ccccc2)oc2cc(O)cc(O)c12 [chrysin]					inhibitory effects	
O=C1Nc2ccccc2Oc2cc(N3CCc4ccccc4C3)c(S(=O)(=O)N3CCCCC3)cc21 [BCD37H06, 3-(3,4-dihydroisoquinolin-2(1H)-yl)-2-(piperidin-1-ylsulfonyl) dibenzo[b,f][1,4]oxazepin-11(10H)-one]	no shift in the IC50	no shift in the IC50	inhibited	failed to exhibit toxic effects at any concentrations tested		IC50 (P. aeruginosa TyrRS-S [1]): 24 µM; effectiveness against cultures (MIC testing) [8]: effective
C=CC1=C(C)/C(=C/c2[nH]c(Cc3[nH]c(/C=C4\NC(=O)C(C)=C4C=C)c(C)c3CCC(=O)O)c(CCC(=O)O)c2C)NC1=O [bilirubin]						inhibition of LysRS (LysRS): specific inhibitor of ATP binding
N[C@@H](Cc1ccc(O)cc1)C(=O)NC(C(=O)O)[C@H]1[C@H](O)[C@]2(O)CO[C@@H]([C@@H]2O)N1O (stereo partly shown) [SB-219383]						IC50 against S. aureus TyrRS (S. aureus TyrRS): low nanomolar range
